Active and inactive are the calls of the source. The calls are words filed in the database; no cut-off is given here.
Experiments:
[1] = tested on: LOX IMVI; test: Growth inhibition of human LOXIMVI cells assessed as cell growth at 10 uM after 48 hrs by sulforhodamine B assay; assay type: functional; conditions: read-out: Activity
Outline: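 NCI-60 single-dose screen at 10 µM: cells in RPMI 1640 with 5% FBS, preincubated 24 h, then exposed 48 h at 37 °C. TCA fixation (16% final for suspension cells), SRB staining, absorbance 515 nm. Percent growth relative to time-zero and untreated control plates; negative values indicate cell kill.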

[2] = tested on: MCF7; test: Growth inhibition of human MCF7 cells after 48 hrs by sulforhodamine B assay; assay type: functional; conditions: MCF7, 48 h
Outline: (§1)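 NCI-60 panel cells grown in RPMI 1640 with 5% FBS and 2 mM L-glutamine, seeded at 5000–40,000 cells/well and preincubated 24 h. Five 10-fold dilutions (0.001–100 µM) from DMSO stocks were added for 48 h at 37 °C. Adherent cells were fixed with cold TCA (10% final) for 60 min at 4 °C, stained with 0.4% SRB, and read at 515 nm. GI50 was set where 100×(T−T0)/(C−T0)=50.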

[3] = tested on: OVCAR-8; test: Growth inhibition of human OVCAR8 cells after 48 hrs by sulforhodamine B assay; assay type: functional; conditions: OVCAR-8, 48 h; outline: as §1
[4] = tested on: SK-MEL-28; test: Growth inhibition of human SK-MEL-28 cells after 48 hrs by sulforhodamine B assay; assay type: functional; conditions: SK-MEL-28, 48 h; outline: as §1
[5] = tested on: SNB-75; test: Growth inhibition of human SNB75 cells after 48 hrs by sulforhodamine B assay; assay type: functional; conditions: SNB-75, 48 h
Outline: (§2)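 NCI-60 five-dose screen. Cells were grown in RPMI 1640 with 5% FBS and 2 mM L-glutamine, plated at 5000–40,000 cells/well and incubated 24 h before dosing, with T0 plates TCA-fixed. DMSO stocks were diluted to doses of […] and exposed 48 h at 37 °C, 5% CO2. Cells were fixed with cold TCA (final 10%, 60 min, 4 °C), stained with 0.4% SRB in 1% acetic acid for 10 min, solubilized in 10 mM trizma base and read at 515 nm. GI50 is where 100×(T−T0)/(C−T0)=50.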

[6] = tested on: SW-620; test: Growth inhibition of human SW620 cells after 48 hrs by sulforhodamine B assay; assay type: functional; conditions: SW-620, 48 h; outline: as §2
[7] = tested on: NCI-H460; test: Growth inhibition of human NCI-H460 cells after 48 hrs by sulforhodamine B assay; assay type: functional; conditions: NCI-H460, 48 h; outline: as §1
[8] = tested on: MCF-10A; test: Selectivity index, ratio of IC50 for human MCF10A cells to ratio of IC50 for mouse +SA cells; assay type: functional
Outline: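 Index is the IC50 in MCF10A divided by the IC50 in +SA. +SA cells were kept in serum-free DMEM/F12 defined medium and given BSA-conjugated compounds at 0–40 µM (DMSO <0.1%). MCF10A cells were plated at 10×10^4 cells/well and fed compounds in serum-free medium.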

[9] = tested on: MCF-10A; test: Antiproliferative activity against human MCF10A cells by MTT assay; assay type: cell-based
Outline: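 MCF10A kept in DMEM/F12 with 5% horse serum, hydrocortisone, cholera toxin, insulin and EGF, plated at 10 × 10^4 cells/well. Compounds from DMSO stock (final DMSO <0.1%, equal across groups) fed in serum-free media. Viable cell number by MTT; IC50 by non-linear regression.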

[10] = tested on: SK-MEL-5; test: Growth inhibition of human SK-MEL-5 cells after 48 hrs by sulforhodamine B assay; assay type: functional; conditions: SK-MEL-5, 48 h; outline: as §1
[11] = tested on: MDA-MB-231; test: Antimigratory activity against human MDA-MB-231 cells after 24 hrs by wound-healing assay; assay type: functional, cell-based; conditions: MDA-MB-231, 24 h
Outline: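 MDA-MB-231 in RPMI 1640 with 10% FBS grown to >95% confluent monolayer, scratched with a pipette tip and washed. Then 24 h exposure in 0.5% serum at five non-toxic concentrations in DMSO, triplicate, DMSO as negative control. Diff Quick fixed and stained; migrated cells counted in ≥3 random 40× fields. IC50 = concentration inhibiting migration of 50% of cells.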

[12] = tested on: K562; test: Growth inhibition of human K562 cells after 48 hrs by sulforhodamine B assay; assay type: functional; conditions: K562, 48 h
Outline: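 NCI-60 screen: cells in RPMI 1640 with 5% FBS and 2 mM glutamine, 5000–40,000 cells/well, preincubated 24 h. Five concentrations (10-fold dilutions; 100 to 0.001 µM) applied for 48 h at 37 °C. TCA fixation, SRB stain, absorbance at 515 nm. Time-zero plates included; GI50 where 100×(T−T0)/(C−T0)=50.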

[13] = tested on: +SA cell; test: Antitumor activity against mouse +SA cells allografted in BALB/c mouse assessed as reduction in tumor volume at 0.5 mg, iv administered on day 40 post challenge for 14 days; assay type: functional, organism-based
Outline: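 Female BALB/c mice, 3–4 months old, given 1 × 10^6 +SA cells into the #4 mammary fat pad under ketamine/xylazine. About 40 days later, once tumors were palpable, 0.5 mg in 0.1 mL propylene glycol/DMSO (1:1) by daily tail-vein injection for 14 days; vehicle controls. Caliper volume L×W²/2 and body weight recorded every other day. 14–15 mice/group; ANOVA with Duncan's test.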

[14] = tested on: Mus musculus; test: Toxicity in BALB/c mouse allografted with mouse +SA cells assessed as body weight change at 0.5 mg, iv administered on day 40 post challenge for 14 days; assay type: organism-based, +SA cell; conditions: in vivo, 336 h
Outline: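 Female BALB/c mice, 3–4 months old, received 1×10^6 +SA cells in 0.1 mL medium into the #4 mammary fat pad. About 40 days later, once tumors were palpable, daily tail-vein injections began for 14 days: 0.5 mg in 0.1 mL propylene glycol/DMSO (1:1), with vehicle controls. Body weight was recorded every other day, with 14–15 mice per group. Analysis used ANOVA with Duncan's test.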

SMILES | growth at 10 µM [1] [%] | GI50 [2] [nM] | GI50 [3] [nM] | GI50 [4] [nM] | GI50 [5] [nM] | GI50 [6] [nM] | GI50 [7] [nM] | Ratio IC50 [8] | IC50 [9] [nM] | GI50 [10] [nM] | IC50 [11] [nM] | GI50 [12] [nM] | Activity [13] | Activity [14]
CC(C)=CCC/C(C)=C/CC/C(C)=C/CC[C@]1(C)CCc2c3c(c(C)c(C)c2O1)OCN(CCCCCO)C3 | 40.2 | 3740 | 6390 | 5890 | 4030 | 6050 | 5180 | 5.24 | 8900 | – | – | – | – | –
CC(C)=CCC/C(C)=C/CC/C(C)=C/CC[C@]1(C)CCc2c3c(cc(C)c2O1)OCN(CCc1ccc(O)cc1)C3 | -93 | 1280 | 5840 | 5590 | 4740 | 1590 | 1120 | 2.09 | 1900 | 5420 | 2400 | – | – | –
CC(C)=CCC/C(C)=C/CC/C(C)=C/CC[C@]1(C)CCc2c3c(cc(C)c2O1)OCN(C1CCN(Cc2ccccc2)CC1)C3 | -47.4 | 1590 | 1400 | 2010 | 1670 | 480 | 618 | – | – | – | – | – | – | –
CC(C)=CCC/C(C)=C/CC/C(C)=C/CC[C@]1(C)CCc2c3c(c(C)c(C)c2O1)OCN(CCCCCCO)C3 | -88.4 | 2730 | 3060 | 2760 | 2460 | – | 3150 | – | – | 2880 | – | 2960 | – | –
CC(C)=CCC/C(C)=C/CC/C(C)=C/CC[C@]1(C)CCc2c3c(c(C)c(C)c2O1)OCN(CCCCCCCCO)C3 | -80.1 | 2590 | 2670 | 2620 | 2380 | – | 3250 | 1.43 | 2000 | 2900 | 4700 | 3500 | – | –
COc1ccc(CCNCc2c(O)c(C)c(C)c3c2CC[C@@](C)(CC/C=C(\C)CC/C=C(\C)CCC=C(C)C)O3)cc1OC | 52.9 | – | – | – | – | – | – | – | – | – | – | – | Active | Non-toxic
CC(C)=CCC/C(C)=C/CC/C(C)=C/CC[C@]1(C)CCc2c3c(cc(C)c2O1)OCN(CCCCCCCCCCO)C3 | 87.3 | – | – | – | – | – | – | – | – | – | 7200 | – | – | –
COc1ccc(CCN2COc3c(C)c(C)c4c(c3C2)CC[C@@](C)(CC/C=C(\C)CC/C=C(\C)CCC=C(C)C)O4)cc1OC | 98.6 | – | – | – | – | – | – | 0.39 | 700 | – | – | – | – | –
CC(C)=CCC/C(C)=C/CC/C(C)=C/CC[C@]1(C)CCc2c3c(cc(C)c2O1)OCN(CCCO)C3 | -89.8 | 1660 | 1950 | 1780 | 1290 | 1830 | 1930 | 3.61 | 6500 | – | 6000 | – | – | –
CC(C)=CCC/C(C)=C/CC/C(C)=C/CC[C@]1(C)CCc2c(CNCCc3ccc(O)cc3)c(O)c(C)c(C)c2O1 | 63.9 | – | – | – | – | – | – | – | – | – | – | – | – | –
CC(C)=CCC/C(C)=C/CC/C(C)=C/CC[C@]1(C)CCc2c3c(c(C)c(C)c2O1)OCN(CCc1ccc(O)cc1)C3 | 30.3 | – | – | – | – | – | – | 5.67 | 8500 | – | 4500 | – | – | –
CC(C)=CCC/C(C)=C/CC/C(C)=C/CC[C@]1(C)CCc2c3c(c(C)c(C)c2O1)OCN(CCCCCCCCCCO)C3 | 93.6 | – | – | – | – | – | – | – | – | – | – | – | – | –
COc1ccc(CCN2COc3cc(C)c4c(c3C2)CC[C@@](C)(CC/C=C(\C)CC/C=C(\C)CCC=C(C)C)O4)cc1OC | -77.7 | 1540 | 2200 | 1750 | 1200 | 2000 | 2180 | – | – | – | – | – | – | –
CC(C)=CCC/C(C)=C/CC/C(C)=C/CC[C@]1(C)CCc2c3c(cc(C)c2O1)OCN(CCCCCCCCCCCCO)C3 | 67.1 | – | – | – | – | – | – | – | – | – | – | – | – | –
CC(C)=CCC/C(C)=C/CC/C(C)=C/CC[C@]1(C)CCc2c3c(cc(C)c2O1)OCN(CCCCCCCCO)C3 | -86.9 | 515 | 4460 | 3430 | 4110 | – | 710 | 2.15 | 1700 | 2760 | 4900 | 772 | – | –
CC(C)=CCC/C(C)=C/CC/C(C)=C/CC[C@]1(C)CCc2c3c(c(C)c(C)c2O1)OCN(CCCCCCCCCCCCO)C3 | 100 | – | – | – | – | – | – | – | – | – | – | – | – | –
CC(C)=CCC/C(C)=C/CC/C(C)=C/CC[C@]1(C)CCc2c3c(cc(C)c2O1)OCN(CCCCCCO)C3 | -90.8 | 579 | 4450 | 2010 | 3140 | – | 692 | 1.92 | 2500 | 2500 | 1500 | 810 | – | –
CC(C)=CCC/C(C)=C/CC/C(C)=C/CC[C@]1(C)CCc2c3c(c(C)c(C)c2O1)OCN(CCCCO)C3 | -90.5 | 1780 | > 10000 | > 10000 | 9350 | – | 1940 | – | – | > 10000 | 10700 | 2460 | – | –
CC(C)=CCC/C(C)=C/CC/C(C)=C/CC[C@]1(C)CCc2c3c(cc(C)c2O1)OCN(CCCCO)C3 | 100 | – | – | – | – | – | 6180 | 2.34 | 4200 | 14500 | 2200 | 7420 | – | –
CC(C)=CCC/C(C)=C/CC/C(C)=C/CC[C@]1(C)CCc2cc(O)c(C)c(C)c2O1 [GAMMA-TOCOTRIENOL] | 90 | – | – | – | – | – | – | 1.1 | 4400 | – | > 40000 | – | inactive | Non-toxic
CC(C)=CCC/C(C)=C/CC/C(C)=C/CC[C@]1(C)CCc2c3c(cc(C)c2O1)OCN(CCCCCO)C3 | -0.88 | 3740 | 6390 | 5890 | 4030 | 6050 | 5180 | 6.57 | 4600 | – | – | – | – | –
